# p47phox inh – inhibitors of human p47phox binding; P14598; p47phox/p22phox peptide binding, fluorescence polarization, 2 h; inhibition, % at 24.7 µM; 220,000 compounds, 0.53% hits;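 active means inhibition above about 30%, limit read from the data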;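 further: 0% = p47phox with labelled peptide and 100% = labelled peptide alone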
# Target sequence (P14598 whole entry, looked up): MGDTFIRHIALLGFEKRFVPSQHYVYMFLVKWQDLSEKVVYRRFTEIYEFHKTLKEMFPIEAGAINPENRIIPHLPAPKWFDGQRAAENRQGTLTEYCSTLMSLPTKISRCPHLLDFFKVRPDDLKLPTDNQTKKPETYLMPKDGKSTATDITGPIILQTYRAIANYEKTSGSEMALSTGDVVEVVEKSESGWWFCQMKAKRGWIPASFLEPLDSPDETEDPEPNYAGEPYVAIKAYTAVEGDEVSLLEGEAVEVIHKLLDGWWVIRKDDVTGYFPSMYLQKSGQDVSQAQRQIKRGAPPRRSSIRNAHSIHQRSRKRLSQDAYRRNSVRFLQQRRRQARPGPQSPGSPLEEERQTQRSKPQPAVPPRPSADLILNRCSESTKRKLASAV
# Yeast life ext – yeast lifespan extension | S. cerevisiae growth with nicotinamide, OD615; deaD strain in restrictive glucose medium | inhibition of the nicotinamide effect, % at 10 µM | 130,000 compounds, 0.68% hits | AID 775;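 active means inhibition above a set limit, placed 3 SD over the median of all compounds, cut at about 26% in these data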;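 further: 0% = nicotinamide-treated wells and 100% = cells grown without nicotinamide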
#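 Material: Modified budding yeast, DeaD strain | Medium: Restrictive glucose medium | Probe or stimulus: 1.5 mM nicotinamide | Dosing: Single dose 10 µM compound, 0.25% DMSO | Times: 48 h at 30 °C | Technique: OD615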
# Yeast growth inh – reduces growth of yeast BB579 in restrictive medium | 140,000 compounds, 0.51% hits | inhibition, % at 10 µM | S. cerevisiae BB579 growth, OD615, 48 h;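 active means inhibition above a set limit, 3 SD over the mean compound inhibition, cut at about 44% in these data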
#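 System: Saccharomyces cerevisiae DeaD strain BB579, replicative lifespan model yeast | Buffer or medium: Restrictive glucose-based CSMM-D medium | Times: 4 h preincubation and 48 h exposure at 30 °C | Detection: OD615 turbidity measurement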
# TbHK1 inh – T. brucei hexokinase 1 inhibition | 220,000 compounds, 0.11% hits | recombinant TbHK1, G6PDH-coupled NADH A340 | inhibition, % at 10 µM;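 active means inhibition of 50% or more in the single-dose primary screen; inactive means inhibition below 50%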
# sdo1 growth – compounds rescuing growth of sdo1-depleted yeast, bone marrow failure model; S. cerevisiae sdo1-depleted JHY4D growth rescue, OD600 30 h; hits give high values; pdr5 snq2 efflux-pump mutant strain; z-score at 10 µM; 140,000 compounds, 0.21% hits; AID 817;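 active means z-score above 3 at both the 24 hr and the 30 hr optical density reads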;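 further: z-score against mean and SD of all compound wells on the same plate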
# RBBP9 inh – human RBBP9 hydrolase inhibition; recombinant RBBP9, FP-Rh probe fluorescence polarization; O75884; 220,000 compounds, 0.2% hits; inhibition, % at 7.94 µM; AID 1515;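 active means inhibition above the campaign mean of all tested compounds plus 3 SD, cut at about 14% in these data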;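 further: plate controls were DMSO wells with RBBP9 for no effect and wells lacking RBBP9 protein for full effect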
# Target sequence (O75884 whole entry, looked up): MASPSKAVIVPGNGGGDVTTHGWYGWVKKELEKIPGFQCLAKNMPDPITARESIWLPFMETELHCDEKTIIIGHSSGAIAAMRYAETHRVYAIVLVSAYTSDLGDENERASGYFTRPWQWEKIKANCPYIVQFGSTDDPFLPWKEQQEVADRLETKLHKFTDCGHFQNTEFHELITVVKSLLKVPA
#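 Test system: recombinant human RBBP9; Timing: 30 min then 45 min, 25 °C; Detection: fluorescence polarization; Control set: RBBP9 with DMSO as uninhibited control, no-protein wells as full inhibition; Compound dosing: one concentration, 7.94 µM nominal, 0.794% DMSO; Probe or stimulus: FP-Rh activity-based probe, 375 nM before mixing.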
# Starred values were filed as active, the others as inactive; . = no result given; [ ] = remark or other dose. Compounds with a hit are over-represented: about 1.6% of the library has one in this group of screens.
SMILES,p47phox inh,Yeast life ext,Yeast growth inh,TbHK1 inh,sdo1 growth,RBBP9 inh
C=C(C)COc1ccc(-c2[nH]ncc2-c2ccc(Br)cc2)c(O)c1,-16,-7,69*,-3,-2.4,-10
CCN1C(=O)/C(=C/N(C(C)=O)c2ccccc2)N(c2ccccc2)C1=S,-12,35*,-17,-32,-1.5,-5
COC(=O)CCS(=O)(=O)c1nc(-c2ccccc2)cc(C(F)(F)F)n1,-7,77*,-8,1,-0.32,-12
O=C(CS(=O)c1ccc(C(F)(F)F)cc1[N+](=O)[O-])Oc1ccccc1 (stereo not drawn),7,40*,-36,-4,-0.32,-3
CCc1ccc(C(=O)/C=C/c2ccc([N+](=O)[O-])o2)cc1,-14,46*,-59,-13,-2.5,1
O=C1CN(CC(=O)Nc2cccc(Cl)c2Cl)c2ccccc2N1,37*,.,.,-2,.,4
CCc1ccccc1NC(=O)CCN1C(=O)C2C3CCC(C3)C2C1=O (stereo not drawn),17,.,.,-8,.,3
Cc1ccc(C(=O)C2C(=O)c3ccccc3C2=O)cc1,8,69*,-44,-24,0.64,5
CCOC(=O)C1=C(C)OC(N)=C(C#N)C1c1cc2ccccc2nc1N1CCCCC1 (stereo not drawn),81*,-4,-55,-10,-0.78[6.9 µM],-14
CC(C)n1nc(C(=O)Oc2cccc(Cl)c2Cl)c2ccccc2c1=O,3,35*,-32,2,0.73,-9
OCC(O)CN1CCCC1 (stereo not drawn),0,.,.,1,.,0
CC1CN(c2ccc(Cl)nn2)CC(C)O1 (stereo not drawn),2,.,.,4,.,-8
Cn1c(=O)c2c(=O)cc(NNC(=O)C(C)(C)C)[nH]c2n(C)c1=O,-10,28*,-2,-10,-0.29,-3
COC(=O)c1nc(NC2=NCCCCC2)n[nH]1,-4,-9,-9,-10,-0.45,-3
CCOC(=O)/C(=N\Nc1cccc(C(F)(F)F)c1)N(CCOC)CCOC,0,-11,54*,-18,-0.35,-5
Nc1cc(=O)[nH]n1C1CCCCC1,-15,.,.,-2,.,-1
COc1ccc(-n2nc(C(=O)Nc3nc4ccc(OC)cc4s3)c3ccccc3c2=O)cc1,38*,17,-41,-27,0.21,5
Cc1ccc(C2c3c(oc4ccccc4c3=O)C(=O)N2c2nnc(C)s2)o1 (stereo not drawn),.,.,.,-8,.,5
O=Cc1cc2ccccc2nc1SCc1ccc(Cl)c(Cl)c1,-9,17,-70,8,-1.9,-5
COc1ccc(N/N=C(\C#N)C(N)=O)cc1,-35,7,58*,-25,-1.6,-4
CCOC(=O)CN1C(=O)N[C@H](c2ccc(Br)cc2)C(C(C)=O)=C1C,1,46*,-45,3,0.42,-18
CCCCn1c(SCC(=O)c2ccc3c(c2)NC(=O)CO3)nc2cc(S(N)(=O)=O)ccc21,-44,.,.,-13,.,-9
Cc1ccnc(SCc2cc(=O)c(OC(=O)c3ccco3)co2)n1,-3,42*,-18,3,0.1,-1
Cc1ccc(CCN2CC(C(=O)NCCN3CCCCCC3)CC2=O)cc1 (stereo not drawn),-9,-11,-25,-1,1.1,-3
COC(=O)c1cc2n3ccccc3c(C)c(-c3ccccc3)c-2c1C(=O)OC,53*,-1,-32,-47,-0.09,4
SMILES,p47phox inh,Yeast life ext,Yeast growth inh,TbHK1 inh,sdo1 growth,RBBP9 inh
Cc1ccc(C(=O)O)cc1N=Cc1cc(Br)cc(Br)c1O,-3,4,90*,42,-0.51,1
CCOC(=O)Nc1ccc(C)cc1C,117*,-8,-34,5,1.1,-11
CCc1sc(NC(=O)CCC(=O)O)nc1-c1cc2ccccc2oc1=O,.,.,.,-18,.,-3
COC(=O)c1cc(OC)c(OC)cc1NC(=S)N1CCCCC1,10,-16,1,-6,-0.53,-5
O=C(Nc1nc2ccccc2s1)NC1CCCCC1,0,.,.,-5,.,-3
CC(=O)Nc1cc(C(=O)OC(C(=O)c2ccccc2)c2ccccc2)ccc1C (stereo not drawn),49*,-10,-8,-10,-0.67,-3
CC(=O)Nc1ccc(C(=O)CSc2nnc(-c3ccc(O)cc3)n2CC2CCCO2)cc1 (stereo not drawn),-6,64*,-23,-1,-0.26,-9
O=C(O)C1CCCN1c1ncnc2c1oc1ccccc12 (stereo not drawn),-3,-4,-28,-8,0.47,-4
COC(=O)c1cc(-c2ccc(Cl)cc2Cl)n[nH]1,1,.,.,6,.,-6
CCOC(=O)C1CCN(c2c(NCCC(C)C)c(=O)c2=O)CC1,-4,.,.,-8,.,5
CCOC(=O)c1c(NC(=S)Nc2ccc(Cl)cc2)sc2c1CCN(C)C2,-36,-14,98*,0,1.1,-11
COc1ccccc1N(Cc1cc(=O)[nH]c2ccccc12)C(=O)c1cccc([N+](=O)[O-])c1,-14,.,.,-19,.,-4
CC(c1ccco1)N(C(=O)c1ccccc1NS(=O)(=O)c1ccc(Cl)c([N+](=O)[O-])c1)c1ccccn1 (stereo not drawn),-9,40*,-25,32,-1.8,0
Cn1nc(-c2ccc(C(=O)O)cc2)c2ccccc2c1=O,-4,-3,-28,-5,-0.08,5
CN1C(=O)C(O)(CC(=O)/C=C/c2ccco2)c2cc(Br)ccc21 (stereo not drawn),-5,.,.,-21,.,-1
O=C(Nc1cccnc1)c1c(O)c2cccc3c2n(c1=O)CC3,-12,62*,-35,-24,-1.7,-9
O=C(Cn1c(O)c(/C=C2\C=Nc3ccc(Br)cc32)sc1=O)N1CCCC1,39*,-26,-37,-29,-0.98,-1
COc1ccc(Br)cc1C(=O)Nc1nnn(C)n1,-8,-6,-11,0,-0.32,-1
CN1N=C2c3ccccc3CCCC2C1c1ccc(F)cc1 (stereo not drawn),-7,.,.,1,.,-6
COC(=O)c1cc(C(=O)c2ccc(Cl)cc2)n2c(=O)/c(=C\N(C)C)sc12,-68,.,.,-15,.,0
O=[N+]([O-])c1ccc(O)c2ncccc12,-2,-9,99*,11,-2.5,-4
NS(=O)(=O)c1ccc(NC(=O)COC(=O)CCc2ccccc2)cc1,-4,.,.,-3,.,-9
Cc1cccc(-n2c(O)cnc2Nc2nc(C)cc(C)n2)c1,40*,.,.,1,.,3
Nc1cccc(-n2cccc2)c1,-3,.,.,3,.,-5
NCCc1c(-c2ccccc2)n(-c2ccccc2)c2ccccc12,-19,.,.,22,.,-4
COc1ccc(C(=O)c2sc3nc(-c4ccccc4)ccc3c2N)cc1OC,30*,-2,-20,-16,-1.5,-5
Cc1ccc(C)c(-n2nnnc2SCC(=O)NNC(=O)c2ccco2)c1,19,.,.,7,.,-11
COc1ccc(N2CC(C(=O)Nc3nnc(SCc4ccccn4)s3)CC2=O)cc1 (stereo not drawn),-4,-2,-16,-2,0.49,-1
